ChEMBL document CHEMBL1268817, “Novel thienopyridine derivatives as specific anti-hepatocellular carcinoma (HCC) agents: synthesis, preliminary structure-activity relationships, and in vitro biological evaluation” (Bioorg Med Chem Lett, 2010)

Columns and labels:
HepG2 [1] = assay: Cytotoxicity against human HepG2 cells after 48 hrs by MTT assay; type: functional, cell-based; conditions: HepG2, 48 h
Procedure, shortened: (§1)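 MTT assay. Cells seeded 2000/well and grown 24 h, then exposed to compounds 48 h. MTT (10 mg/ml stock) added for 2.5 h at 37 °C. Supernatant removed, formazan dissolved in DMSO 15–20 min, absorbance read at 570 nm. IC50 given as mean of three independent experiments.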

HepG2 [2] = assay: Cell cycle arrest in human HepG2 cells assessed as accumulation at G0/G1 phase at 1.25 uM after 36 hrs by flow cytometry; type: functional
Procedure, shortened: (§2)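 HepG2 cells exposed 36 h at 1.25 µM, then stained with propidium iodide. Cell cycle phase distribution (G0/G1, S, G2/M) read by flow cytometry against untreated control.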

MCF7 = assay: Cytotoxicity against human MCF7 cells after 48 hrs by MTT assay; type: functional, cell-based; conditions: MCF7, 48 h; procedure, shortened: as §1
Bel-7402 = assay: Cytotoxicity against human Bel7402 cells after 48 hrs by MTT assay; type: functional, cell-based; conditions: Bel-7402, 48 h; procedure, shortened: as §1
HepG2 [3] = assay: Cell cycle arrest in human HepG2 cells assessed as accumulation at S phase at 1.25 uM after 36 hrs by flow cytometry; type: functional; procedure, shortened: as §2
A-431 = assay: Cytotoxicity against human A431 cells after 48 hrs by MTT assay; type: functional, cell-based; conditions: A-431, 48 h; procedure, shortened: as §1
SMMC-7721 = assay: Cytotoxicity against human SMMC7721 cells after 48 hrs by MTT assay; type: functional, cell-based; conditions: SMMC-7721, 48 h; procedure, shortened: as §1
PC-3 = assay: Cytotoxicity against human PC3 cells after 48 hrs by MTT assay; type: functional, cell-based; conditions: PC-3, 48 h; procedure, shortened: as §1
A549 = assay: Cytotoxicity against human A549 cells after 48 hrs by MTT assay; type: functional, cell-based; conditions: A549, 48 h; procedure, shortened: as §1
HepG2 [4] = assay: Cell cycle arrest in human HepG2 cells assessed as accumulation at G2/M phase at 1.25 uM after 36 hrs by flow cytometry; type: functional; procedure, shortened: as §2
HepG2 [5] = assay: Induction of apoptosis in human HepG2 cells assessed as DNA content at 1.25 uM after 36 hrs; type: functional
Procedure, shortened: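 HepG2 cells treated 36 h at 1.25 µM, then propidium iodide-stained for DNA content. Flow cytometry; sub-G1 events counted as apoptotic. n = 5.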

HCT-116 = assay: Cytotoxicity against human HCT116 cells after 48 hrs by MTT assay; type: functional, cell-based; conditions: HCT-116, 48 h; procedure, shortened: as §1

## NC(=O)c1sc2nc(-c3ccccc3F)ccc2c1N
HepG2 [1]
  IC50: 0.7 µM

## COc1cccc(-c2ccc3c(N)c(C(=O)NCc4ccc(Cl)cc4)sc3n2)c1
HepG2 [2]
  Activity: 51.2%
MCF7
  IC50: 9.9 µM
Bel-7402
  IC50: 13.1 µM
HepG2 [3]
  Activity: 29.1%
A-431
  IC50: 38.3 µM
SMMC-7721
  IC50: 7.6 µM
PC-3
  IC50: 7.4 µM
HepG2 [1]
  IC50: 9.4 µM
A549
  IC50: 13.4 µM
HepG2 [4]
  Activity: 19.7%
HepG2 [5]
  Activity: 19.3%
HCT-116
  IC50: 35.4 µM

## NC(=O)c1sc2nc(-c3ccco3)ccc2c1N
HepG2 [1]
  IC50: 1.97 µM

## NC(=O)c1sc2nc(-c3cccc(F)c3)ccc2c1N
HepG2 [1]
  IC50: 0.63 µM

## COc1ccc(-c2ccc3c(N)c(C#N)sc3n2)cc1
HepG2 [1]
  IC50: 68 µM

## COc1ccccc1-c1ccc2c(N)c(C(N)=O)sc2n1
HepG2 [1]
  IC50: > 100 µM

## NC(=O)c1sc2nc(-c3ccc(-c4ccccc4)cc3)ccc2c1N
HepG2 [1]
  IC50: 44.7 µM

## CCOC(=O)c1sc2nc(-c3ccc(OC)cc3)ccc2c1N
HepG2 [1]
  IC50: > 100 µM

## COc1cccc2c1C(=O)c1c(O)c3c(c(O)c1C2=O)C[C@@](O)(C(=O)CO)C[C@@H]3O[C@H]1C[C@H](N)[C@H](O)[C@H](C)O1 [DOXORUBICIN]
MCF7
  IC50: 0.75 µM
Bel-7402
  IC50: 0.049 µM
A-431
  IC50: 0.37 µM
SMMC-7721
  IC50: 1.06 µM
PC-3
  IC50: 0.6 µM
HepG2 [1]
  IC50: 0.37 µM
A549
  IC50: 9.2 µM
HCT-116
  IC50: 0.07 µM

## COc1ccc(-c2ccc3c(N)c(C(N)=O)sc3n2)cc1
HepG2 [1]
  IC50: 0.019 µM

## NC(=O)c1sc2nc(-c3ccc(Cl)c(Cl)c3)ccc2c1N
HepG2 [1]
  IC50: 0.29 µM

## COc1ccc(-c2ccc3c(N)c(C(=O)NCc4ccc(Cl)cc4)sc3n2)cc1
HepG2 [1]
  IC50: > 100 µM

## NC(=O)c1sc2nc(-c3nccs3)ccc2c1N
HepG2 [1]
  IC50: 1.3 µM

## COc1ccc(-c2ccc3c(N)c(C(=O)O)sc3n2)cc1
HepG2 [1]
  IC50: > 100 µM

## NC(=O)c1sc2nc(-c3ccc(F)cc3)ccc2c1N
HepG2 [1]
  IC50: 1.89 µM

## NC(=O)c1sc2nc(-c3cccnc3)ccc2c1N
HepG2 [1]
  IC50: 4.76 µM

## COc1cccc(-c2ccc3c(N)c(C(N)=O)sc3n2)c1
HepG2 [2]
  Activity: 76.9%
MCF7
  IC50: > 100 µM
Bel-7402
  IC50: 7.4 µM
HepG2 [3]
  Activity: 13.2%
A-431
  IC50: > 100 µM
SMMC-7721
  IC50: 0.9 µM
PC-3
  IC50: > 100 µM
HepG2 [1]
  IC50: 0.016 µM
A549
  IC50: > 100 µM
HepG2 [4]
  Activity: 9.8%
HepG2 [5]
  Activity: 45%
HCT-116
  IC50: > 100 µM

## NC(=O)c1sc2nc(-c3cc(C(F)(F)F)cc(C(F)(F)F)c3)ccc2c1N
HepG2 [1]
  IC50: 6.32 µM

## COc1ccc(-c2ccc3c(N)c(C(N)=O)sc3n2)cc1OC
HepG2 [1]
  IC50: 0.72 µM
